Measured values reported in ChEMBL document CHEMBL1156856, “Design, synthesis, and biological evaluation of novel estradiol-bisphosphonate conjugates as bone-specific estrogens” (Bioorg Med Chem, 2010).
Active and inactive are the calls of the source. The rule behind the calls is not given here.

What was measured:
Rattus norvegicus [1] = assay: Estrogenic activity in bone of ovariectomized Sprague-Dawley rat assessed as increase in bone mass at 0.1 mg/kg, iv administered three times per week for 4 weeks on the first, second, and fifth days; assay type: functional, organism-based; design: dose 0.1 mg/kg
Summary of the method: (§1)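 Female SD rats, 7 weeks old on arrival, were housed 4 weeks and assigned to groups matched for mean body weight. All except sham controls were bilaterally ovariectomized. The next day they received conjugate at 0.1 mg/kg iv in 1% carboxymethyl cellulose plus 1% citrate buffer. Bone effect was read as secondary-spongiosa bone volume of the left tibia and ash weight of the right femur.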

Rattus norvegicus [2] = assay: Estrogenic activity in uterus of ovariectomized Sprague-Dawley rat assessed as increase in uterus weight at 0.1 mg/kg, iv administered three times per week for 4 weeks on the first, second, and fifth days; assay type: functional, organism-based; design: dose 0.1 mg/kg
Summary of the method: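 Female SD rats, 7 weeks old on arrival, were housed 4 weeks, weight-matched into groups, and bilaterally ovariectomized, with sham-operated controls. Conjugate was given iv at 0.1 mg/kg the day after surgery in 1% carboxymethyl cellulose plus 1% citrate buffer. Uterine weight was the read-out.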

[3] = target: T1, Estrogen receptor (Rattus norvegicus) (UniProt P06211); assay: Ratio of binding affinity of compound to estradiol at rat uterus estrogen receptor by competitive binding assay
T1 sequence (whole entry): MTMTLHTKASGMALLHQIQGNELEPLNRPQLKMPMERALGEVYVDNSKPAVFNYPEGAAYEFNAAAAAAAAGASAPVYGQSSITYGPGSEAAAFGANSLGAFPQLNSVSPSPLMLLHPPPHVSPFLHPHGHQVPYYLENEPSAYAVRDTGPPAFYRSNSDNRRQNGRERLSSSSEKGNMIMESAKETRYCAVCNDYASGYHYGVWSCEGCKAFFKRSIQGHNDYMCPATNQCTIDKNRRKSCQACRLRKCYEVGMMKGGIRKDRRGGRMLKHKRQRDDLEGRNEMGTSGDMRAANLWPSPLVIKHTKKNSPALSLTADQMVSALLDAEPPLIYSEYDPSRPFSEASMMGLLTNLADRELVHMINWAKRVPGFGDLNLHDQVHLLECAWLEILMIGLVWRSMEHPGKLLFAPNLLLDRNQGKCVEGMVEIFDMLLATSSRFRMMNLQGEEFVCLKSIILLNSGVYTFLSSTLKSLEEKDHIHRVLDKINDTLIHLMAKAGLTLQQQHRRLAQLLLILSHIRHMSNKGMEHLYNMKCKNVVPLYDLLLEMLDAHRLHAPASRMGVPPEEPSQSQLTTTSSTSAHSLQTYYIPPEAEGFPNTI

Rattus norvegicus [4] = assay: Bisphosphonate activity in ovariectomized Sprague-Dawley rat assessed as suppression of Ca2+ ion release from bone at 0.1 mg/kg, iv administered three times per week for 4 weeks on the first, second, and fifth days; assay type: functional, organism-based; design: dose 0.1 mg/kg
Summary of the method: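 In rats, bisphosphonate activity was measured as suppression of PTHrp-induced Ca2+ ion release from bone.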

Rattus norvegicus [5] = assay: Estrogenic activity in bone of ovariectomized Sprague-Dawley rat assessed as increase in bone mass at 0.1 mg/kg, iv administered three times per week for 4 weeks on the first, second, and fifth days co-administered with antiestrogen fulvaestrant; assay type: functional, organism-based; design: dose 0.1 mg/kg; summary of the method: as §1

Compound	Activity (Rattus norvegicus [2])	further results
C[C@]12CC[C@@H]3c4ccc(O)cc4CC[C@H]3[C@@H]1CC[C@@H]2O	Active	Activity (Rattus norvegicus [1]): Active
C[C@]12CC[C@@H]3c4ccc(OC(=O)CC(=O)NC(P(=O)(O)O)P(=O)(O)O)cc4CC[C@H]3[C@@H]1CC[C@@H]2O	inactive	
C[C@]12CC[C@@H]3c4ccc(O)cc4CC[C@H]3[C@@H]1CC[C@@H]2OC(=O)c1ccccc1C(=O)NC(P(=O)(O)O)P(=O)(O)O	inactive	
C[C@]12CC[C@@H]3c4ccc(OC(=O)NCCC(=O)NC(P(=O)(O)O)P(=O)(O)O)cc4CC[C@H]3[C@@H]1CC[C@@H]2O	inactive	Ratio [3]: 2000; Activity (Rattus norvegicus [1]): Active; Activity (Rattus norvegicus [4]): inactive; Activity (Rattus norvegicus [5]): inactive
C[C@]12CC[C@@H]3c4ccc(O)cc4CC[C@H]3[C@@H]1CC[C@@H]2OC(=O)CCNC(=O)NC(P(=O)(O)O)P(=O)(O)O	inactive	
C[C@]12CC[C@@H]3c4ccc(O)cc4CC[C@H]3[C@@H]1CC[C@@H]2OC(=O)CC(=O)NC(P(=O)(O)O)P(=O)(O)O	inactive	
CC(C)(C(=O)NC(P(=O)(O)O)P(=O)(O)O)C(=O)O[C@H]1CC[C@H]2[C@@H]3CCc4cc(O)ccc4[C@H]3CC[C@]12C	inactive	
